# Screens as filed in PubChem BioAssay.
# STAT1 activator = STAT1 signaling activators, primary screen, cell-based, HTS, luciferase reporter; NIH 3T3 STAT1-luciferase reporter, IFN-gamma, luminescence; 100% = IFN-gamma alone, no compound; activation (% of control), % at 5.5 µM; hit rate 2.6% among 200,000; AID 932, 2007;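 active = activation above the screen-wide mean activation plus 3 SD, cut at about 130% in these data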
# STAT3 activator = IL-6 driven STAT3 reporter potentiators, primary screen, U3A cells, luciferase, luminescence, MLSCN library | hit rate 0.91% among 190,000 | activation (% of control), % at 5.6 µM | IL-6 STAT3-luciferase reporter; 100% = signal with IL-6 EC80 alone | AID 871, 2007;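 active = activation above the screen-wide mean of compound activation plus 3 SD, cut at about 130% in these data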
#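 System – human U3A cells carrying STAT3-luciferase construct · Probe or stimulus – Interleukin-6, 33 ng/mL · Schedule – compound 1 h, then IL-6 6 h at 37 °C · Signal – luminescence from STAT3-driven luciferase reporter · Evaluation – percent of IL-6-only median luminescence · Benchmarks – IL-6-only high control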
# KCC2 mod = KCC2 cotransporter modulators, thallium flux, primary screen, cell-based, HEK293 KCC2, FluoZin-2 fluorescence, MLSMR | Solute carrier family 12 member 5 (Homo sapiens), Q9H2X9 | KCC2 cells, thallium flux FluoZin-2 fluorescence | B-score of Tl+ flux slope (higher = more flux/activation; lower = inhibition) at 10 µM | hit rate 2.2% among 190,000 | AID 1456, 2008;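 active = thallium flux slope and its plate-corrected score both differing from the plate sample mean at a set confidence after two filtering rounds, in either direction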;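 note: slope of fluorescence scaled to starting intensity during 10 to 20 s after thallium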
# Target sequence (Q9H2X9 whole entry, looked up): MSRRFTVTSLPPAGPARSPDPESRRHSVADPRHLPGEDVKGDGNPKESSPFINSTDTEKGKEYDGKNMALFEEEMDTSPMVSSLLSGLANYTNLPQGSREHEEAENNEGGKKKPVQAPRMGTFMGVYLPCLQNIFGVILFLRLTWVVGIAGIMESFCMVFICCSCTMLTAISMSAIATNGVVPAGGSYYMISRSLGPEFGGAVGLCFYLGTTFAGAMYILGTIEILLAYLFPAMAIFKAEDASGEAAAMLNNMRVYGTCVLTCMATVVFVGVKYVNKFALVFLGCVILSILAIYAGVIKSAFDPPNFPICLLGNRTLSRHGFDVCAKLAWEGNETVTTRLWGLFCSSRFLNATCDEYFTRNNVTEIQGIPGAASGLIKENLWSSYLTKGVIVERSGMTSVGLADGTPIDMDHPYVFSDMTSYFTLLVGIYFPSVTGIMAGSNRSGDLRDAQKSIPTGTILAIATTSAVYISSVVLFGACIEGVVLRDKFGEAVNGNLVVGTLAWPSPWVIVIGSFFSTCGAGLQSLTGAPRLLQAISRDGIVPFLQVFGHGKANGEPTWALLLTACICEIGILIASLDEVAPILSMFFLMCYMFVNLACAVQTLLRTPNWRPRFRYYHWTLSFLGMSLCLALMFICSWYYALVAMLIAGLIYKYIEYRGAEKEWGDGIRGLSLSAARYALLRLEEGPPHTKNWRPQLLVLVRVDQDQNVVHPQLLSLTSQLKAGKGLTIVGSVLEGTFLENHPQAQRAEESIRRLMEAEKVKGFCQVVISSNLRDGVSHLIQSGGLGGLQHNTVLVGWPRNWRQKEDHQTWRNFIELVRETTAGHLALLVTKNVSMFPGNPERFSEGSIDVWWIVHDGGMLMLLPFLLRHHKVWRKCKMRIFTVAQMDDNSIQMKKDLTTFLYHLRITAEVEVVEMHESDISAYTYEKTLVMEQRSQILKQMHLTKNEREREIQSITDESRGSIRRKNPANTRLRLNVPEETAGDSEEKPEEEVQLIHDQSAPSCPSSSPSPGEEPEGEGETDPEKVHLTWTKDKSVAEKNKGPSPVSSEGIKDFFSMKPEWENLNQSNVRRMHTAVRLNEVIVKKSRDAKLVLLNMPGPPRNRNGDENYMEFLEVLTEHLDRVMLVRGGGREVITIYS
# STAT3 inh = IL-6 driven STAT3 reporter inhibitors, primary screen, U3A cells, luciferase, luminescence, MLSCN library; IL-6 STAT3-luciferase reporter; host cell line lacks STAT1; inhibition, % at 5.5 µM; hit rate 0.89% among 190,000; AID 862, 2007;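 active = inhibition above the mean inhibition across all screened compounds plus 3 SD, cut at about 44% in these data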
# HSV augment = enhancers of HSV replication in host cells, fold increase, host cell viability | HSV replication augmentation in cells | maximum fold increase | hit rate 0.005% among 220,000; in the data active = maximum fold increase above about 1.5; inconclusive = no clear call, values can overlap the other calls; tested in PC3 cells
# STAT1 inh = STAT1 signaling inhibitors, primary screen, cell-based, HTS, luciferase reporter; NIH 3T3 STAT1-luciferase reporter, IFN-gamma, luminescence; inhibition, % at 5.5 µM; hit rate 0.35% among 200,000; AID 920, 2007;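 active = inhibition above a set limit, the mean inhibition across all tested compounds plus 3 SD, cut at about 34% in these data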
# A number is an active result; 0 = inactive; ? = inconclusive; - = no result shown. Shown are actives, neighbours in structure and some others; about 5.5% of the full set was active somewhere.
SMILES,STAT1 activator,STAT3 activator,KCC2 mod,STAT3 inh,HSV augment,STAT1 inh
COC(=O)Cc1ccc(NC(=O)c2ccc(C)c(C)c2)cc1,133,0,-,0,0,0
C=CCn1c(-c2csc3c2CCC(C)C3)n[nH]c1=S (stereo unspecified),0,0,0,0,0,0
CCCc1nn(C)c(C(=O)Nc2ccc(CC)cc2)c1Cl,0,0,0,0,0,0
CC1(C)Cc2c(sc3c2C2=NCCN2C=N3)CO1,0,0,6.97,0,0,0
Cc1ccc2nc3sc(C(=O)NCc4ccco4)c(N)c3cc2c1,139.4,0,0,0,0,0
Cc1ccc(NC(NC(=O)c2ccccc2[N+](=O)[O-])C(Cl)(Cl)Cl)cc1 (stereo unspecified),0,0,0,0,0,0
COC(=O)C(C)n1cnc2c(cnn2-c2ccc(Cl)cc2)c1=O (stereo unspecified),129.1,0,0,0,0,0
Cc1cc(C(=O)N2CCN(Cc3ccccc3)CC2)on1,0,0,0,0,0,0
c1ccc(-c2ccc(-c3nc(-c4cccnc4)no3)cc2)cc1,137,0,0,0,0,0
O=C(NCCc1ccc([N+](=O)[O-])cc1)c1ccccc1,-,-,0,-,0,-
CNc1nnc(-c2cc3ccccc3oc2=O)s1,142.7,0,-,0,0,0
CC1CCC/C(=C\Nc2ccc(C(=O)O)cc2)C1=O (stereo unspecified),148.6,0,0,0,0,0
COc1cc(CNc2ccc(CNc3ncn[nH]3)cc2)cc(Cl)c1OCc1ccccc1,0,0,0,0,0,0
CC(C)(C)NC(=O)NC(=O)CSc1nnc(COc2ccccc2Cl)o1,0,0,0,0,0,0
COc1cccc(-c2nn(-c3ccccc3)cc2CN(C)C(C)c2ccon2)c1 (stereo unspecified),0,0,0,0,0,0
O=c1[nH]c2ccccc2nc1Cc1ccccc1,0,0,0,0,0,0
Cc1cc(O)c(NC(=O)c2cc([N+](=O)[O-])ccc2Cl)cc1C,0,134,0,0,0,0
O=C(Cn1cnc2cc([N+](=O)[O-])ccc2c1=O)NC1CCS(=O)(=O)C1 (stereo unspecified),0,0,0,0,0,0
O=C(Nc1ccc2oc(-c3ccccc3)nc2c1)c1cccnc1,0,0,0,0,0,0
COc1ccc(-c2cc(=O)c3cc(C)ccc3[nH]2)cc1,150.1,0,0,0,0,0
CCCCCCCC(=O)NNC(=O)c1c(O)c2ccccc2n(CCC)c1=O,0,0,-,0,0,0
C=CCn1c(SCc2cc(C(C)=O)ccc2OCC)nc2ccccc2c1=O,0,0,0,0,0,0
N#CC1=C(SCC(N)=O)NC2=C(C(=O)c3ccccc32)C1c1ccc(Cl)cc1 (stereo unspecified),0,0,0,0,0,0
Cc1c(-c2n[nH]c(=S)n2-c2ccc(C(F)(F)F)cc2)nnn1-c1ccccc1,0,0,0,0,0,0
COc1ccc(-c2cn3cccc(C)c3n2)cc1F,145.0,0,0,0,0,0
SMILES,STAT1 activator,STAT3 activator,KCC2 mod,STAT3 inh,HSV augment,STAT1 inh
C(=N\Nc1nc2ccccc2[nH]1)/c1ccncc1,0,0,0,0,0,0
Cc1ccccc1-c1nc(Cc2ccccc2)no1,139.8,0,0,0,0,0
CCCCOc1ccc2c(c1)C(=O)c1cc(O)ccc1-2,148.8,0,0,0,0,0
Cc1csc2ncc(C(=O)Nc3ccccc3Cl)c(=O)n12,131.3,-,0,-,0,0
CCOC(=O)N1CCN(C(=O)c2ccc3c(c2)sc2nc(-c4ccccc4)cn23)CC1,144.6,0,0,0,0,0
O=C(c1ccc(Cn2c(=S)[nH]c3ccc(N4CCOCC4)cc3c2=O)cc1)N1CCC(N2CCCCC2)CC1,0,0,0,0,0,0
COCCCN(C(C)=O)c1nc(-c2ccccc2)cs1,138.0,0,0,0,0,0
CCn1c(C)nc2cc(C(=O)N/N=C(\C)c3ccccc3O)ccc21,137,0,0,0,0,0
Cc1ccsc1/C=N/Nc1cccc(C(=O)O)c1,0,0,0,49,0,89
